The text below walks through data of ChEMBL document CHEMBL4038302, “Fibroblast Activation Protein α Activated Tripeptide Bufadienolide Antitumor Prodrug with Reduced Cardiotoxicity” (J Med Chem, 2017).

pIC50: −log10 of the molar value. Active and inactive are the calls of the source. No cut-off for these calls is given here.

Data set [1] relates to MDA-MB-231. As to the kind of experiment: Induction of apoptosis in human MDA-MB-231 cells xenografted in BALB/C nude mouse at 4 umol/kg, iv administered starting on day 5 measured after day 22 by tunnel assay relative to control. Type of data set: functional. As to conditions: in the assay text read “12 umol/kg” for “4 umol/kg”. A digest of the protocol:
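Paraffin tumour sections from dosed xenograft mice stained by in situ cell death detection (TUNEL), examined blind to treatment. Percentage of apoptotic cells quantified by image analysis. Mean ± SEM, n = 6, versus the 5% HS15 control.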

Data set [2] can be described thus: Ratio of invivo prodrug activation in tumor of BALB/C nude mouse xenografted with human MDA-MB-231 cells assessed as FAP-alpha mediated (S)-((3S,5R,8R,9S,10S,11S,13R,14S,17R)-11,14-dihydroxy-10,13-dimethyl-12-oxo-17-(2-oxo-2H-pyran-5-yl)hexadecahydro-1H-cyclopenta[a]phenanthren-3-yl) 2-amino-3-(1H-indol-3-yl)propanoate formation in absence of talabostat to FAP-alpha mediated (S)-((3S,5R,8R,9S,10S,11S,13R,14S,17R)-11,14-dihydroxy-10,13-dimethyl-12-oxo-17-(2-oxo-2H-pyran-5-yl)hexadecahydro-1H-cyclopenta[a]phenanthren-3-yl) 2-amino-3-(1H-indol-3-yl)propanoate formation in presence of talabostat at 40 umol/L by LC-MS/MS analysis. Further details: species or system Neoplasm.

Data set [3] concerns the target T1, Prolyl endopeptidase FAP (Homo sapiens, UniProt Q12884).
T1 sequence (Q12884 whole entry): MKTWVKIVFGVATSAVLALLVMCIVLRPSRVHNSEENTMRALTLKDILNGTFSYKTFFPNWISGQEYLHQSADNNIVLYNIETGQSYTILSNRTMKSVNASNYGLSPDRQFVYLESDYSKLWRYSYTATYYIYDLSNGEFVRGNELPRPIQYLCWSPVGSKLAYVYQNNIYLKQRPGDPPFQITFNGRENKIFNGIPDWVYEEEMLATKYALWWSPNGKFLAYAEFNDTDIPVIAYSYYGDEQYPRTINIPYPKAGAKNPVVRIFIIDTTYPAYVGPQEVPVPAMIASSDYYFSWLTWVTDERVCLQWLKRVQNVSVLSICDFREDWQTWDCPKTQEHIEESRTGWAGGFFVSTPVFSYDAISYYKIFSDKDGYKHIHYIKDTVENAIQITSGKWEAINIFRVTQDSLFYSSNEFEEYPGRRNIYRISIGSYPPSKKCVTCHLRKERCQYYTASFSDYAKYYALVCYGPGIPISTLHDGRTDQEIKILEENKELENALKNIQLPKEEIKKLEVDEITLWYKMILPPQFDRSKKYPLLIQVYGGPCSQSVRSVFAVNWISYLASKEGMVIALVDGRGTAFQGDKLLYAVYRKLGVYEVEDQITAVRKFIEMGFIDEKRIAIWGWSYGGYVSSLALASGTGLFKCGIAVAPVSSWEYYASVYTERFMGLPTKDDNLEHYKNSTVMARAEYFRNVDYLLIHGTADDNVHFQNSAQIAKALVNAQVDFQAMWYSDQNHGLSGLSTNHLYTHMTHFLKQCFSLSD
Description: Prodrug activation assessed as recombinant human FAP-alpha mediated (S)-((3S,5R,8R,9S,10S,11S,13R,14S,17R)-11,14-dihydroxy-10,13-dimethyl-12-oxo-17-(2-oxo-2H-pyran-5-yl)hexadecahydro-1H-cyclopenta[a]phenanthren-3-yl) 2-amino-3-(1H-indol-3-yl)propanoate formation at 40 umol/L after 6 hrs in presence of FAP-alpha inhibitor talabostat by UPLC-MS/MS analysis. As to conditions: 40 µM. A digest of the protocol: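 Prodrug at 40 μmol/L incubated with rhFAPα at 0.45 μg/mL in 0.2 mL buffer at 37 °C for 6 h, with bufalin at 2 μmol/L as internal standard. Stopped with acetonitrile and spun at 18 000g for 15 min. Released active form measured by UPLC-MS/MS via peak-area ratio against a standard curve of 0.625–40 μmol/L.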

Data set [4] relates to Mus musculus. As to the kind of experiment: Toxicity in BALB/C nude mouse xenografted with human MDA-MB-231 cells assessed as abnormal food intake at 12 umol/kg, iv administered starting on day 5 measured after day 22. Type of data set: organism-based. As to conditions: in vivo.
For data set [5], the system named is MDA-MB-435. Description: Antiproliferative activity against wild type human MDA-MB-435 cells expressing FAP-alpha incubated for 48 hrs by MTT assay. Type of data set: functional, cell-based. As to conditions: MDA-MB-435, 48 h. In a few lines: (§1)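 Cells grown in DMEM with 10% FBS and 1% penicillin-streptomycin at 37 °C, 5% CO2; 10% heat-inactivated FBS used during cytotoxicity testing to exclude serum FAP activity. Viability read by MTT; IC50 as mean ± SEM of at least three independent experiments. Transfected lines were made from MDA-MB-231 with human FAPα plasmid or empty pCMV6-Entry vector and checked by Western blot at 48 h.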

For data set [6], the system named is MDA-MB-231. Description: Antiproliferative activity against FAP-alpha deficient human MDA-MB-231 cells incubated for 48 hrs by MTT assay. It is filed as functional, cell-based. As to conditions: MDA-MB-231, 48 h. A digest of the protocol:
as §1

The test system of data set [7] is MDA-MB-231. Description: Antitumor activity against human MDA-MB-231 cells xenografted in BALB/C nude mouse at 4 umol/kg, iv administered starting on day 5 measured after day 22 by Ki67 staining-based assay relative to control. It is filed as functional. In a few lines: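 Female BALB/C nude mice, MDA-MB-231 cells (1 × 10^7) injected subcutaneously in Matrigel–PBS 1:1. Daily iv dosing in 5% HS15 vehicle from day 5. Tumours fixed and paraffin-embedded, 5 μm sections, anti-Ki67 IHC, read blind by a pathologist. Proliferative index by image analysis, n = 6. Compared with 5% HS15 control by one-way ANOVA and Tukey's test.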

The test system of data set [8] is Mus musculus. As to the kind of experiment: Cardiotoxicity in BALB/C nude mouse xenografted with human MDA-MB-231 cells assessed as change in left ventricular internal systole dimension at 12 umol/kg, iv administered starting on day 5 measured after day 22 by echocardiography. As to conditions: in vivo. It is filed as toxicity, organism-based. In a few lines: (§2)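 Same MDA-MB-231 xenograft mice, given daily iv doses in 5% HS15 from day 5. After 22 days of dosing, transthoracic echocardiography with a 21 MHz transducer under 1.5% isoflurane, supine. M-mode images taken from the parasternal short-axis view at the papillary muscle; IVSd, IVSs, LVIDd and LVIDs derived, n = 6.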

Data set [9] relates to Mus musculus. Description: Cardiotoxicity in BALB/C nude mouse xenografted with human MDA-MB-231 cells assessed as change in left ventricular internal diastole dimension at 12 umol/kg, iv administered starting on day 5 measured after day 22 by echocardiography. Type of data set: toxicity, organism-based. As to conditions: in vivo. A digest of the protocol:
as §2

For data set [10], the system named is Mus musculus. As to the kind of experiment: Cardiotoxicity in BALB/C nude mouse xenografted with human MDA-MB-231 cells assessed as cytoplasmic vacuolization at 12 umol/kg, iv administered starting on day 5 measured after day 22 by hematoxylin-eosin staining-based assay. It is filed as toxicity, organism-based. As to conditions: in vivo. A digest of the protocol:
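Tissues from dosed xenograft mice fixed for 24 h and paraffin-embedded. Sections of 5 μm, H&E stained; heart, liver, spleen, lung, kidney and femur examined by a pathologist blind to treatment.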

For data set [11], the system named is Mus musculus. As to the kind of experiment: Acute toxicity in Kunming mouse assessed as mortality at 12 umol/kg, iv after 8 hrs post dose. It is filed as organism-based. As to conditions: in vivo.
Data set [12] has as its system MDA-MB-231. Description: Antitumor activity against human MDA-MB-231 cells xenografted in BALB/C nude mouse assessed as decrease in tumor weight at 4 umol/kg, iv administered starting on day 5 measured after day 22. Type of data set: functional, organism-based. A digest of the protocol:
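Female BALB/C mice inoculated subcutaneously in the back with 1 × 10^7 MDA-MB-231 cells in Matrigel–PBS (1:1). From day 5, daily iv dosing in 5% Solutol-HS15 vehicle, with a vehicle control group. Tumours measured by caliper every 2 days (v = 0.5 × a × b²); tumour weight as mean ± SEM, n = 6, one-way ANOVA with Tukey's test.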

For `C[C@]12CC[C@H](OC(=O)[C@H](Cc3c[nH]c4ccccc34)NC(=O)[C@@H]3CCCN3C(=O)CNC(=O)OCc3ccccc3)C[C@H]1CC[C@@H]1[C@@H]2[C@H](O)C(=O)[C@]2(C)[C@@H](c3ccc(=O)oc3)CC[C@]12O`, the “fold change (FC)” value in [1] is 5. Moreover, the Ratio in data set [2] came out at 20. Further, the Drug metabolism entry in data set [3] was “Metabolite_Notdetected”. Moreover, the Activity entry in data set [4] was “Non-Toxic”; in data set [7], 45 - 50%; in [8], “Non-Toxic”; in data set [9], “Non-Toxic”; in [10] it was “Non-Toxic”; in [11], “Non-Toxic”. For the same compound, the pIC50 was 7.97 in data set [5] and 7.57 in data set [6]. Also, in [12], the result was Active.
